# Bioassay records: PubChem BioAssay, Broad Institute
# Most compounds without a hit are left out; they make up all but 2.6% or so of the library.
# miR122 inh – blocks miR-122 activity in Huh7 sensor cells; Huh7 miR-122 Renilla luciferase sensor, 48 h; neutral wells = 0, positive control = 100; activation (reporter increase), % at 12.5 µM; hit rate 0.3% among 340,000; AID 602342;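 active = mean replicate activation score at least 90 and every replicate individually at or above 90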;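 also: higher luciferase means less miR-122 activity so hits act as miR-122 inhibitors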
# Ecoli rRNA inh – selective bacterial rRNA inhibition in E. coli. E. coli WT GFP vs humanized-ribosome RFP mutants, fluorescence, 24 h; hits give low values; DMSO median 0, no signal -100. GFP signal change (wild-type ribosome), % (test concentration not listed). hit rate 1.6% among 350,000. AID 720706;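 active = significant combined selectivity score with lowered wild-type GFP, culture density cut under 30%, mutant RFP and density less affected; inactive = any of these conditions unmet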
# Vif inh – HIV Vif inhibition; HEK293T cells, Vif self-association by quenched fluorescence, imaging, 24 h; inhibition, % at 7.49 µM; hit rate 0.35% among 340,000; in the data active = inhibition above about 50%, passing the limit was not always enough
# S100A4 inh HTS – S100A4-myosin IIA interaction inhibition | S100A4/TAMRA-MyoIIA peptide fluorescence polarization | inhibition, % at 10.7 µM | hit rate 0.14% among 360,000 | AID 652163;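 active = mean inhibition of at least 70% across replicates, with every replicate also reaching that level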
# Target sequence (P26447 whole entry, looked up): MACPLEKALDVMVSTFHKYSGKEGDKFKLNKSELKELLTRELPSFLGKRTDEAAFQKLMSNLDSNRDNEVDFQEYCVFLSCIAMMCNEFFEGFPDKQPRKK
#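 Test system: S100A4 monomer protein. Medium: HEPES buffer with Ca2+, pH 7.2. Reagent: fluorescent myosin IIA peptide, 5 nM. Compound dosing: single-point compound testing. Timing: 5 min between mix addition and reading. Benchmarks: DMSO neutral and TFP positive wells.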
# FN deposit inh – fibronectin deposition inhibition; inhibition, % at 12.6 µM; AID 743247; hit rate 0.086% among 350,000; AH1F fibroblasts, Alexa488-fibronectin deposition fluorescence, overnight;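 active = mean inhibition across replicates of 30% or more, regardless of how many single replicates reach that level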;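 also: positive control wells lacked labelled fibronectin entirely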
#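 Assay system: AH1F fibroblasts / Quantity: 10000 cells per well / Medium: DMEM plus 2% serum, read in PBS / Reagent: labelled fibronectin 24 nM / Dosing: single dose, pinned / Times: 1 h cell attachment, overnight exposure to compound and label / Signal: fluorescence, ex 485 nm, em 525 nm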
# HIV Env fusion – HIV envelope-mediated fusion inhibition; HeLa-JRFL Env/CEM21 cell fusion, luciferase; AID 651610; inhibition, % at 12.3 µM; hit rate 1.1% among 360,000;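 active = mean replicate inhibition score of at least 50 and every replicate individually at or above 50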;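 also: 0% = plate neutral controls and 100% = maraviroc near 300 nM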
# * hit, by the source's call; ? = inconclusive; . = no result shown; [ ] = another dose, or the depositor's remark.
SMILES,miR122 inh,Ecoli rRNA inh,Vif inh,S100A4 inh HTS,FN deposit inh,HIV Env fusion
O=C(/C=C/c1ccccc1O)c1ccccc1,.,-19*,7,-4,-2,-4
C[C@H](CO)N1C[C@H](C)[C@H](CN(C)S(=O)(=O)c2ccccc2)Oc2ccc(NC(=O)Cn3cnnn3)cc2CC1=O,6[16.7 µM],1,.,6,.,65*[16.7 µM]
COc1ccccc1C(=O)Nc1ccc2c(c1)C(=O)N(C)C[C@H](OC)[C@H](C)CN(CC1CC1)[C@H](C)CO2,.,-2,.,6,8,-17[16.7 µM]
C[C@@H]1CN([C@@H](C)CO)C(=O)c2cc(C3=CCCC3)cnc2O[C@H]1CN(C)Cc1ccc(C(=O)O)cc1,-1[16.7 µM],3,.,-1,-13,2[16.7 µM]
CCOC(=O)N1CCN(C(=O)c2ccc(-n3c(=S)[nH]c4ccccc4c3=O)cc2)CC1,-4,.,-2,.,-6,5
CC[n+]1c(/C=C/c2c[nH]c3ccccc23)ccc2cc(C)ccc21,.,50,.,129*,-118,-6
COCC(=O)N[C@@H]1CC[C@H](CC(=O)NCc2ccc(Cl)cc2)O[C@@H]1CO,.,-4,.,15,2,-10[16.7 µM]
C[C@@H]1CN([C@@H](C)CO)C(=O)c2cc(NC(=O)Nc3ccc4c(c3)OCO4)ccc2O[C@@H](C)CCCCO[C@H]1CN(C)Cc1ccc(Cl)c(Cl)c1,-3[16.7 µM],-4,.,11,.,67*[16.7 µM]
COc1ccc([C@H]2CC=CC[C@@H](C)Oc3ccccc3C(=O)N(C)[C@H](C(C)C)C(=O)N2)c(OC)c1 (mixture of isomers),.,-2,.,.,-8,.
COc1ccccc1NC(=O)CSc1nnc(CC(=O)Nc2cccc(C(F)(F)F)c2)n1C,-8,.,-14,.,8,-70
CC(=O)n1c2c(c3ccccc31)OC(N)=C(C#N)C2c1ccc(C(C)C)cc1 (stereo not given),4,-15*,14,-3,.,.
C=C1CCN([C@H](C(=O)OCc2cccc(C)c2)C(C)C)S(=O)(=O)c2ccccc21,-3,1,.,-5,-4,76*
N#CC1=C2N=C(N)c3ccccc3N2C2=C(C(=O)CCC2)C1c1ccc(F)cc1 (stereo not given),6,-32*,24,-6,-4,16
CC(C)NC(=O)N[C@H]1CC[C@@H](CCNS(=O)(=O)c2ccc(F)cc2)O[C@@H]1CO,.,2,.,-27,.,-1[16.7 µM]
Cc1ccc(Cl)cc1N1CCN(Cc2cc(=O)n3ccsc3n2)CC1,.,-29*,-9,-3,-7,3
Cc1ccc(S(=O)(=O)N(C)C)cc1NC(=O)Nc1ccccc1F,3,6,.,-1,-7,16
CCc1ccc(/C=C2/C(=O)N(c3ccccc3)C(=S)N2CC(=O)OC)s1,-3,.,1,.,-2,-25
Cc1ccc(C(=O)COC(=O)c2ccc(O)cc2)cc1,.,-27*,-2,1,-1,-95
O=C(Nc1ccccc1)N1C[C@H]2[C@@H](c3ccccc31)[C@@H](CO)N2C(=O)c1ccccn1,132*[16.7 µM],3,.,20,.,.
COc1ccccc1NC(=O)N[C@H]1CC[C@@H](CCNS(=O)(=O)c2ccccc2)O[C@@H]1CO,6[16.7 µM],0,.,.,.,8[16.7 µM]
O=C(C[C@H]1CC[C@@H]2[C@H](COC[C@H](O)CN2C(=O)c2ccccn2)O1)N1CCN(c2ccccc2)CC1,7[16.7 µM],2,.,-4,-2,.
CCNC(=O)[C@H]1O[C@@H](n2cnc3c(N)nc(NCCc4ccc(CCC(=O)O)cc4)nc32)[C@H](O)[C@@H]1O,0,.,63*,-4,6,-16
Cc1ccc(C(=O)O/N=C/c2c(N3CCOCC3)n(C)c3ccccc23)cc1,-7,.,-3,.,12,?
Cc1cc(C(=O)Nc2cccc3c2O[C@@H](CN(C)C(=O)Nc2c(C)noc2C)[C@H](C)CN([C@@H](C)CO)C3=O)n(C)n1,-2[16.7 µM],2,.,-9,-1,.
O=C(Nc1ccc(S(=O)(=O)N2CCCC2)cc1)c1ccc(OCC2CCCO2)cc1 (stereo not given),-9,-20*,-13,-6,0,11
SMILES,miR122 inh,Ecoli rRNA inh,Vif inh,S100A4 inh HTS,FN deposit inh,HIV Env fusion
COCCN(C(=O)CCC(=O)Nc1nccs1)C(C(=O)NC(C)(C)C)c1ccc(F)cc1 (stereo not given),1,6,-3,-6,0,-2
CNC[C@H]1Oc2ccc(NC(=O)Nc3c(C)noc3C)cc2C(=O)N([C@@H](C)CO)C[C@H]1C,7[16.7 µM],-3,.,-4,-7,6[16.7 µM]
C[C@H]1CN([C@@H](C)CO)C(=O)c2cccc(NC(=O)C3CCOCC3)c2O[C@@H]1CN(C)Cc1ccc(C(F)(F)F)cc1,105*[16.7 µM],3,.,13,.,.
C[C@@H]1CCCCO[C@H](CN(C)C(=O)Nc2ccc3c(c2)OCO3)[C@@H](C)CN([C@@H](C)CO)C(=O)c2cc(NS(=O)(=O)c3cn(C)cn3)ccc2O1,-3[16.7 µM],-17,.,10,.,-21[16.7 µM]
CC(=O)c1ccc(OCc2cn(CC(=O)c3ccc(O)cc3)nn2)c(C)c1,-1,-31*,2,0,0,-139
NNC(=O)c1oc2nc(-c3ccco3)cc(-c3ccco3)c2c1N,1,-14*,-8,-21,0,-5
COc1ccc(-c2c(O)c(C#N)c(-c3ccccc3)n(-c3ccc(OC)cc3)c2=O)cc1,97*,.,1,.,-17,-37
COc1ccccc1CC1(C)C(=O)Nc2ccc(S(=O)(=O)NC3CCCCC3)cc21 (stereo not given),41,-1,-5,0,5,56*
Cc1noc(C)c1NC(=O)Nc1ccc2c(c1)C(=O)N([C@@H](C)CO)C[C@@H](C)[C@@H](CN(C)S(=O)(=O)c1ccccc1)OCCCC[C@H](C)O2,5[16.7 µM],-1,.,-31,4,-3[16.7 µM]
Nc1cc(Cl)nc(N/N=C/c2c(O)ccc3ccccc23)n1,.,-20*,-5,2,12,.
COc1cccc(Nc2c([N+](=O)[O-])cncc2[N+](=O)[O-])c1,-7,-13,2,1,8,4
COc1cc2c(c(OC)c1OC)[C@@]1(c3ccccc3)CCCC[C@H]1[C@@H]2NC(=O)C(F)(F)F,.,16,.,-1,-11,87*
O=C(NC(=S)Nc1ccccc1N1CCN(C(=O)c2ccccc2)CC1)c1ccccc1F,.,-5,.,2,.,58*
COc1cccc2sc(N(CCCN(C)C)C(=O)c3ccc(S(=O)(=O)N4CCc5ccccc5C4)cc3)nc12,.,-57,.,-1,.,-48
C[C@@H]1CN([C@H](C)CO)C(=O)c2cc(NC(=O)Nc3ccc(C(F)(F)F)cc3)ccc2O[C@@H](C)CCCCO[C@H]1CN(C)Cc1ccccc1,-23[16.7 µM],-14,.,9,0,66*[16.7 µM]
O=C(NCC1CC1)[C@@H]1[C@@H](CO)[C@@H]2Cn3c(cccc3=O)[C@H]1N2C(=O)c1ccccc1,1[16.7 µM],0,.,7,.,.
O=C(NCC1CC1)[C@H]1[C@H](CO)[C@H]2Cn3c(ccc(-c4cccnc4)c3=O)[C@@H]1N2C(=O)C1CCCCC1,-2[16.7 µM],1,.,-8,.,.
O=C1[C@H]2[C@@H](c3ccc(F)cc3)N3C(=O)N(c4cccc(Br)c4)C(=O)[C@@]3(Cc3ccccc3)[C@H]2C(=O)N1C1CCCCC1,6,9,-6,2,0,107*
